Bioassay records: PubChem, several laboratories
Shown is part of a subset that was picked to be rich in hits.
L major viab: Leishmania major promastigote growth inhibition; Leishmania major promastigotes, resazurin fluorescence viability; 200,000 compounds, 9% hits; inhibition, % at 10 µM; in the data active = inhibition above about 50%;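 note: promastigotes grown with compound for 44 hours at 28 °C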
T cruzi repl: blocks replication of Trypanosoma cruzi; AID 1885; inhibition, % (test concentration not listed); T. cruzi beta-gal in NIH3T3, luminescence, 90 h; 300,000 compounds, 1.4% hits;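 active = mean inhibition across valid replicates above about 55%, limit read from the data; inconclusive = mean below that limit but half or more replicates reach it; inactive = mean below it, under half of replicates reach it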;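 note: signal also drops with host cell toxicity which is not excluded here; 0% = plate median of DMSO wells and 100% = zero luminescence signal; higher percent means less beta-gal luminescence so fewer parasites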
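Assay system: NIH/3T3 fibroblasts plus reporter T. cruzi. Amount: NIH/3T3 cells, 5,000 per well. Buffer or medium: DMEM, 2% fetal bovine serum. Doses: compound pinned at 50 nL/well, DMSO. Schedule: ≥90 h infection period, 3 h prior cell attachment. Signal: luminescent β-galactosidase signal after 60 min lysis. Read-out: parasite load inhibition, %.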
MPTP block: blocks calcium-induced mitochondrial swelling; isolated mouse mitochondria, Ca2+ swelling absorbance, 30 min; inhibition, % at 10 µM; 360,000 compounds, 1.4% hits; AID 602449;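 active = inhibition of 50% or more, scaled per plate between neutral and stimulator controls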;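 note: 0% = DMSO wells given calcium and 100% = 1 mM EGTA wells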
DTT redox prof: compounds producing H2O2 with reducing agent – biochemical, NIH compound library profiling, artefact control for MLSCN library redox annotation, primary screen; DTT-dependent redox cycling H2O2, phenol red/HRP absorbance; 100% = 100 µM peroxide control, 0% = buffer; activation, % at 10 µM; 200,000 compounds, 0.03% hits;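 active = activation of at least 50% relative to the plate's high and low controls in the primary single-dose screen; inactive = activation below 50%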;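 note: compound incubated with DTT at 0.8 mM final as the reducing agent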
Hep lipid drop: modulators of hepatic lipid droplet formation; AML12 mouse hepatocytes, oleate lipid droplets, BODIPY imaging; inhibition, % at 6.5 µM; 240,000 compounds, 0.4% hits; AID 1656;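 active = lipid droplet intensity inhibited by at least 50%, with more than 500 cells counted; inconclusive = wells with under 300 cells, treated as cytotoxic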
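Material – AML12 mouse liver cells · Also added – oleate loading, 100 µM · Compound dosing – 6.5 µM single-point dosing · Times – overnight treatment with compound plus oleate · Measured by – fluorescence imaging, 20x objective, two fields per well · Read-out – percent inhibition of filter-corrected integrated lipid droplet intensity per well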
Starred values were filed as active, the others as inactive; ! = repeats disagree.

`O=c1[nH][nH]c(=S)n1-c1ccccc1C(F)(F)F` gave Hep lipid drop -3.
COc1cc(/C=C/C(=O)Nc2nnc(CC(C)C)s2)cc(OC)c1OC was read as L major viab 59*, T cruzi repl 1, MPTP block 4, DTT redox prof 0 and Hep lipid drop 22.
CCCCN(CC)CCNC(=O)c1cn(-c2ccc(Cl)cc2)c(=O)c2ccccc12 was read as L major viab 14, T cruzi repl 68*, MPTP block 0, DTT redox prof -2 and Hep lipid drop -16.
Screening COc1ccc(CN(CC2CCC(C(=O)O)CC2)C(=S)Nc2ccc(C)c(Cl)c2)cc1 (centres undefined) returned L major viab 2, T cruzi repl 58*, MPTP block 0, DTT redox prof -1 and Hep lipid drop 7.
`O=C(/C=C/c1cn(CC(O)CN2CCCCC2)c2ccccc12)c1cccs1` (centres undefined) gave L major viab 99*, T cruzi repl 4, MPTP block 23, DTT redox prof 0 and Hep lipid drop -17.
Screening CCN(CC)S(=O)(=O)c1cc(NC(=O)c2cc(-c3ccccn3)nc3ccccc23)ccc1C returned L major viab 53*, T cruzi repl 53, MPTP block -2, DTT redox prof -3 and Hep lipid drop -8.
COc1ccc(C2c3[nH]c4ccccc4c3CCN2C(=O)c2cn3ccccc3n2)c(F)c1 (centres undefined) was read as L major viab 53*, T cruzi repl 30, MPTP block 0, DTT redox prof -1 and Hep lipid drop -5.
Screening OC[C@@H]1CN(Cc2ccco2)C[C@H](n2cnc3c(NCc4ccc(F)cc4)ncnc32)O1 returned MPTP block 1.
Screening CN1c2ccccc2C(C)(C)C12C=Nc1c(cc(N3CCOCC3)c3ccccc13)O2 (centres undefined) returned L major viab 41, T cruzi repl 33, MPTP block 4 and DTT redox prof -3.
Screening CCc1c(C)c(C#N)c2nc3ccccc3n2c1Cl returned L major viab 101*, T cruzi repl 30, DTT redox prof 0 and Hep lipid drop 2.
For COc1ccc(C(=O)CN2C3=NCCCN3c3ccccc32)cc1OC the results were L major viab -8, T cruzi repl -9, MPTP block 0, DTT redox prof 0 and Hep lipid drop 2.
`COc1ccc(-c2nc(S(=O)(=O)c3ccccc3)c(NCCCN3CCOCC3)o2)cc1` gave MPTP block -1.
Screening O=C(NNC(=O)c1cc2cc(OC(F)(F)F)ccc2[nH]1)c1cccc(C(F)(F)F)c1 returned T cruzi repl -24 and MPTP block 10.
Screening COc1cccc2c1OCC([C@@H]1C[C@H]3CN(Cc4cccc(Cl)c4)C(=O)[C@]34CCCN14)=C2 returned L major viab 59*, T cruzi repl 13, MPTP block -1, DTT redox prof 1 and Hep lipid drop -22.
For CCN1CCN(c2nc(-c3ccccn3)nc3ccccc23)CC1 the results were L major viab 17, T cruzi repl 35, MPTP block 1 and DTT redox prof -4.
For CN1CCc2nc(SCc3ccc(C(C)(C)C)cc3)c(C#N)cc2C1 the results were L major viab 42, T cruzi repl 57*, MPTP block 2 and DTT redox prof 2.
Screening CC1CCN(c2ccccc2NC(=S)NC(=O)C(C)(C)C)CC1 returned L major viab 13, T cruzi repl -19, MPTP block 4, DTT redox prof 0 and Hep lipid drop 3.
For CCOC(=O)c1cnc2ccc(OCC)cc2c1N(C)Cc1ccccc1 the results were L major viab 98*, T cruzi repl 33, MPTP block 5, DTT redox prof 1 and Hep lipid drop -6.
For CN1/C(=C/c2cccc[n+]2CCO)Sc2ccccc21 the results were T cruzi repl -3, MPTP block 0 and Hep lipid drop 0.
`CN1/C(=C\C(=O)c2cncc(Br)c2)C(C)(C)c2ccccc21` gave L major viab 91*, T cruzi repl 44, MPTP block 3, DTT redox prof -1 and Hep lipid drop -56.
For COc1cc2c(cc1OC)CN(C(=O)CCNC(=O)c1ccccc1Cl)CC2 the results were MPTP block 0.
Cc1ccc2nc(CSc3nnc4ccccn34)cc(=O)n2c1 was read as L major viab -5, T cruzi repl -1, MPTP block 3, DTT redox prof 0 and Hep lipid drop 17.
Cc1ccc2c(c1)N(C(=O)c1ccco1)C(C)(C)c1ssc(=S)c1-2 was read as L major viab 98*, T cruzi repl 30, MPTP block 1, DTT redox prof 0 and Hep lipid drop 34.
Cc1ccc(NC(=O)CCC(=O)c2cccs2)c(O)c1 was read as T cruzi repl -11, MPTP block 1 and Hep lipid drop -4.
`CCC(C)[C@H](NC(=O)NC1CCN(Cc2ccccc2)CC1)C(=O)OC` (some centres undefined) gave L major viab 70*, T cruzi repl -5, MPTP block -3 and DTT redox prof 0.
CCOC(=O)C1(CC2CCCCO2)CCN(Cc2nccn2-c2ccc(OC)cc2)CC1 (centres undefined) was read as L major viab 8, T cruzi repl -17, MPTP block -1, DTT redox prof -1 and Hep lipid drop -10.
For O=S(=O)(Nc1ccc(Cc2ccncc2)cc1)c1ccc(Cl)c(Cl)c1 the results were L major viab 74*, T cruzi repl 2, MPTP block 0 and DTT redox prof -3.
`COc1cc(CNc2ccc(N3CCCC3)cc2)ccc1OCc1ccccc1` gave L major viab -1, MPTP block 2, DTT redox prof 3 and Hep lipid drop -16.
For CCCc1nc2sc3c(c2c(=O)n1NC(=O)c1ccco1)CC(C)(C)OC3 the results were L major viab 6, T cruzi repl -10, MPTP block 0, DTT redox prof 0 and Hep lipid drop -5.
`C/C(=N\NC(=O)C(c1ccccc1)c1ccccc1)c1ccc(O)cc1` gave T cruzi repl 2, MPTP block 0 and Hep lipid drop -17.
For COc1ccccc1-c1cc(C(F)(F)F)nc(S(=O)(=O)CCCC(=O)NC(C)C)n1 the results were L major viab 89*, T cruzi repl -42, MPTP block -1 and DTT redox prof 3.
`CCOc1ccc(CN2CCN(Cc3nc4c(s3)CCCC4)CC2CCO)cc1` (centres undefined) gave L major viab 11, T cruzi repl 57*, MPTP block 0, DTT redox prof -1 and Hep lipid drop 4.
Screening COc1cccc(/C=C/C(=O)OCC(=O)NCC2CCCO2)c1OC (centres undefined) returned L major viab 0, T cruzi repl -10, MPTP block -2, DTT redox prof 0 and Hep lipid drop 2.
